The values that follow come from ChEMBL document CHEMBL2021796, “Synthesis and biological evaluation of a series of thieno-expanded tricyclic purine 2'-deoxy nucleoside analogues” (Bioorg Med Chem, 2012).

Where only a bound is given, the exact number is not on record here.

By EC50 is commonly meant the concentration that produces a half-maximal response.

This assay has as its system Vaccinia virus. Description: Antiviral activity against Vaccinia virus infected in HEL cells assessed as inhibition of virus-induced cytopathogenicity. Conditions: Orthopoxvirus vaccinia. It is filed as functional, organism-based. The essentials: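 Confluent HEL, Vero or HeLa monolayers were infected with 100 CCID50 of virus while exposed to fivefold serial dilutions of compound. Virus-induced cytopathicity was scored when it reached completion in untreated infected controls. The EC50 is the concentration that inhibits cytopathicity by 50%.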
(In general: Damage to the host cells serves as the signal in cytopathic effect assays.)
For the compound `Nc1nc2c(sc3ncn([C@H]4C[C@H](O)[C@@H](CO)O4)c32)c(=O)[nH]1`, the EC50 is over 100 µM.

On to `Nc1ncnc2c1sc1ncn([C@H]3C[C@H](O)[C@@H](CO)O3)c12`, for which the EC50 is over 20 µM.

For the compound `NC(=O)c1ncn([C@@H]2O[C@H](CO)[C@@H](O)[C@H]2O)n1` [RIBAVIRIN], the EC50 was over 250 µM.
